Screens (PubChem)
Sampled rows, rich in hits. Any-hit rate of the full collection: about 2.1%.
VIM-2 inh – inhibitors of Pseudomonas aeruginosa VIM-2 metallo-beta-lactamase | purified VIM-2, nitrocefin hydrolysis, epi-absorbance fluorescence | inhibition, % at 5.6 µM | actives 0.89% (n = 290,000) | AID 1527;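 active = inhibition above the mean of all tested compounds plus 3 SD, cutoff set per screening run, cut at about 7.5% in these data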;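 also: red hydrolysis product quenches plate fluorescence so inhibitors raise well fluorescence; 0% = enzyme with DMSO and 100% = DMSO without enzyme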
CRFBP-R2 agonist – CRF-BP/CRF-R2 complex agonism | HEK293 CRF-R2/CRF-BP, calcium dye fluorescence (FLIPR); percent of saturating CRF peptide response | AID 588473 | actives 0.46% (n = 350,000) | activation, % at 13.2 µM;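 active = activation of at least 50%, plus an integration ratio under a set limit after plate pattern correction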;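 also: plate controls were neutral control wells without compound for no effect and CRF at EC100 for full effect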
CRFR2-BP antag – CRF-BP/CRF-R2 complex antagonism. actives 0.59% (n = 350,000). HEK293 CRF-R2/CRF-BP, CRF-induced calcium fluorescence. inhibition, % at 11.8 µM. AID 588475;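 active = inhibition of the ligand-induced calcium signal above about 50% at the single tested concentration, limit read from the data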
IMP-1 inhibitor – blocks Pseudomonas aeruginosa IMP-1 metallo-beta-lactamase; inhibition, % at 5.6 µM; actives 0.45% (n = 290,000); purified IMP-1, nitrocefin hydrolysis, epi-absorbance fluorescence; AID 1556;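 active = inhibition above the mean plus 3 SD of all compounds in the same screening run, cut at about 4.5% in these data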;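 also: 0% = IMP-1 with DMSO and 100% = DMSO wells lacking enzyme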
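Material – recombinant IMP-1 enzyme, purified · Amount – IMP-1 0.2 nM before substrate addition · Medium – HEPES buffer pH 7.1 with ZnSO4 and Brij 35 · Timing – 25 °C, 15 min preincubation, 25 min reaction · Measured by – plate fluorescence quenching by hydrolysis product, ex 480/em 530 nm · Read-out – percent enzyme inhibition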
zfTRPN1 agonist – activates the zebrafish TRPN1 channel | activation, % at 3 µM | HEK293 zebrafish TRPN1-YFP, Fluo-8 calcium fluorescence; 100% = response to 87 µM carbachol | actives 0.18% (n = 220,000);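 active = activation above its plate's cutoff, the mean activation of test wells on that plate plus 3 SD, cut at about 19% in these data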;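 also: 0% = DMSO alone and 100% = 87 µM carbachol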
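Material: zebrafish TRPN1-YFP in HEK293 cells. Doses: one dose of 3 µM, 0.3% DMSO. Incubation: dye 1 h 37 °C plus 30 min RT. Measured by: intracellular calcium fluorescence with Fluo-8.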
TRPML3 ag – activates the human TRPML3 channel | HEK293 TRPML3-YFP, Fluo-8 calcium fluorescence; 100% = the carbachol control signal | activation, % at 3 µM | Q8TDD5 | actives 0.29% (n = 220,000);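 active = activation above its plate's cutoff, the mean activation of the plate's test wells plus 3 SD, cut at about 12% in these data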;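 also: 0% = DMSO only wells and 100% = carbachol wells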
Target sequence (Q8TDD5 whole entry, looked up): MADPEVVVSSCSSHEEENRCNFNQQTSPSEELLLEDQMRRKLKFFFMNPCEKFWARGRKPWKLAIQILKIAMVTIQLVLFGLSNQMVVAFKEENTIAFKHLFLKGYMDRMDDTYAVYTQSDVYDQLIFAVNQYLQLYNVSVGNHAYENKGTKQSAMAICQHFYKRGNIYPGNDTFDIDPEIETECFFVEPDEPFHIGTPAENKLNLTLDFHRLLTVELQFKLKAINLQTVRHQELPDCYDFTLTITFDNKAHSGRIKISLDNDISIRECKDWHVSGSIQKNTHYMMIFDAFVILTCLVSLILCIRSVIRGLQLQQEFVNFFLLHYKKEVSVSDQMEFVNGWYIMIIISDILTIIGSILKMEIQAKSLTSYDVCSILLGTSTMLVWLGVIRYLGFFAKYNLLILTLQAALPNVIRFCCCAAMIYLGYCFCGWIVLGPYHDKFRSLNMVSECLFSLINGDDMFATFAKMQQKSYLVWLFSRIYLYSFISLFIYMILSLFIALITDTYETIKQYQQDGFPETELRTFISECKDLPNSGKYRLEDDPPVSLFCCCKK
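Material: HEK293 cells stably carrying human TRPML3-YFP; compound dosing: single dose, 3 µM final nominal compound, 0.3% DMSO final; incubation: 1-h 37 °C dye load, 5-s basal, 120-s post-compound reads; technique: Fluo-8 intracellular calcium fluorescence, excitation 470-495 nm, emission 515-575 nm; read-out basis: percent activation from peak-to-basal fluorescence ratio, scaled between DMSO and carbachol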
Numbers without * were called inactive; · = no result given.

SMILES | VIM-2 inh | CRFBP-R2 agonist | CRFR2-BP antag | IMP-1 inhibitor | zfTRPN1 agonist | TRPML3 ag
CCN(CC)c1ccc(/C=C(\C#N)c2nc(-c3cccs3)c(NC(C)=O)s2)cc1 | 0.9 | · | · | 3.9 | 21.6* | 29.4*
CC1O[C@@H](O[C@H](C)CC[C@@H](C)O[C@H]2OC(C)[C@@H](O)C[C@H]2O)C(O)C[C@H]1O (stereo partly drawn) | · | 0.1 | -2.8 | · | · | ·
CC(C)N1CCc2c(sc(NC(=O)c3ccc(S(=O)(=O)N4CCOCC4)cc3)c2C#N)C1 | 0.6 | 131.1* | -64.9 | -1.9 | 3.6 | 0.8
COC1=C(Br)C(=O)c2ncccc2C1=O | · | -1.6 | 57.8* | · | · | ·
COC(C(=O)Nc1ccc(S(=O)(=O)Nc2ccc(F)cc2)cc1)c1ccccc1 (stereo not drawn) | -1.7 | 12.4 | -35.8 | -5.5 | 14.8 | 5.8
CC(=O)Nc1ccc(NC(=O)CSc2nc3nc(-c4cccs4)cc(C(F)(F)F)c3c(=O)[nH]2)cc1 | -1.5 | 0.9 | -2.3 | -3.0 | 2.7 | 0.9
COc1ccccc1N1CCc2c(C)nc3c(OC)cccc3c21 | 12.0* | -1.1 | 2.4 | -2.3 | 0.2 | 0.7
CCCn1c(=N)n(CC(O)COc2ccc(C)cc2)c2ccccc21 (stereo not drawn) | -1.9 | 0.1 | 50.9* | -2.6 | -1.8 | -0.1
CCCCN(C)CCNC(=O)c1cc2c(-c3ccccc3F)nn(C)c2s1 | 11.0* | 0.2 | -5.1 | -2.1 | · | ·
Nc1nnc(SCc2ccc(F)cc2Cl)s1 | -1.2 | -6.8 | 58.3* | -1.4 | -1.1 | -0.9
COc1ccc(S(=O)(=O)c2c(N)n(Cc3ccco3)c3nc4ccccc4nc23)cc1 | 4.7 | 44.7 | -38.0 | 5.6* | 3.8 | 1.4
O=C1/C(=C\c2ccco2)CCC/C1=C\c1ccco1 | 0.7 | 4.3 | 0.0 | -0.8 | 0.2 | 1.0
CCOc1ccc(S(=O)(=O)N(C)c2ccc(OCC(=O)NCCc3ccc(OC)cc3)cc2)cc1 | -2.0 | 7.8 | -0.7 | -2.5 | 1.5 | 1.6
CCOC(=O)c1ccsc1NC(=O)c1ccco1 | 9.1* | 2.0 | -4.7 | -1.2 | · | ·
Cc1cccc2c(=O)c(Br)c(C)n(Cc3ccccc3)c12 | -1.1 | 0.8 | -32.8 | -4.5 | 1.1 | 0.2
Cc1ccccc1NS(=O)(=O)c1ccc(C(=O)N(C)CC(=O)Nc2ccccc2Br)cc1 | · | -1.1 | 87.8* | · | · | ·
Cc1cccc(NC(=O)c2cn(-c3ccccc3)nc2-c2ccccc2)c1 | -1.4 | 4.0 | -5.8 | -3.6 | -2.4 | 0.1
CC(C)CC(C(=O)Nn1cnnc1)N1C(=O)c2ccccc2C1=O (stereo not drawn) | -0.6 | 0.1 | 58.9* | -0.9 | 1.8 | 0.8
c1ccc(C2CN3CCSC3=N2)cc1 (stereo not drawn) | -1.7 | -2.4 | 89.1* | -0.2 | -0.1 | 0.1
COc1ccc(-c2nn3c(-c4ccncc4)nnc3s2)cc1OC | 10.3* | · | · | -2.8 | -0.1 | 0.4
O=C(N=C1SC2CS(=O)(=O)CC2N1CCc1ccccc1)C1CCCCC1 (stereo not drawn) | -1.4 | -0.9 | -9.6 | -0.8 | · | ·
COc1ccccc1OP(=O)(O)Oc1ccccc1OC | -1.0 | 1.3 | 2.0 | -3.0 | 0.6 | 0.6
O=C(OCc1cc(=O)n2ccsc2n1)C1(c2ccccc2)CC1 | · | 0.3 | 71.4* | · | · | ·
O=C(O)c1ccccc1C(=O)N1CCc2c([nH]c3ccccc23)C1C(F)(F)F (stereo not drawn) | 10.8* | 1.2 | 3.8 | -2.1 | 0.1 | -0.1
O=Cc1c(N2CCN(CCO)CC2)nc2ccccn2c1=O | -2.8 | 128.1* | -85.5 | -2.7 | · | ·
SMILES | VIM-2 inh | CRFBP-R2 agonist | CRFR2-BP antag | IMP-1 inhibitor | zfTRPN1 agonist | TRPML3 ag
CC(=O)Nc1ccc(Cc2nc3c([nH]2)c(=O)n(C)c(=O)n3C)cc1 | 0.5 | · | · | 11.8* | 2.8 | -0.1
CCOC(=O)Oc1ccc2c(=O)c(Oc3cc(C)cc(C)c3)coc2c1 | -2.2 | 10.6 | 9.8 | -3.1 | -1.4 | -1.4
Cc1[nH]n(CCC#N)c(=O)c1CC(=O)N1CCN(c2ccccc2)CC1 | -3.0 | 1.3 | 59.8* | -2.0 | 0.9 | -0.1
C[C@H](O)CNC(=O)c1[nH]cnc1C(=O)Nc1ccc(CNC(=O)OC(C)(C)C)cc1 | · | -1.2 | 3.5 | · | · | ·
Cc1c2ccccc2cc[n+]1CCCS(=O)(=O)[O-] | -1.9 | 1.4 | -23.5 | -2.4 | 0.5 | 1.4
CCCCn1c(N)c(N(CC(C)C)C(=O)C2=NN(c3cc(C)ccc3C)C(=O)CC2)c(=O)[nH]c1=O | · | -1.8 | 9.0 | · | · | ·
O=C(CSc1nc2nc(-c3cccs3)cc(C(F)(F)F)c2c(=O)[nH]1)NCc1ccco1 | 8.1* | -3.0 | 17.1 | -3.4 | -0.8 | 0.1
COc1ccccc1-n1cnnc1SC(C)C(=O)NCC1CCCO1 (stereo not drawn) | · | -0.6 | 2.6 | · | · | ·
COc1ccc(C)cc1S(=O)(=O)N1CCN(S(=O)(=O)c2cc(C)ccc2OC)CC1 | -0.7 | -6.0 | 54.1* | -4.3 | -0.8 | 0.5
Cn1c(=O)c(C(=O)NNC(=O)c2ccccc2F)c(O)c2ccccc21 | -0.3 | 50.8* | -1.1 | -0.8 | · | ·
CCn1cc(C(=O)OCC(=O)c2cc(C)n(-c3ccccc3)c2C)c(=O)c2ccc(C)nc21 | 2.4 | 0.8 | 18.0 | 0.0 | -1.5 | -0.3
CCOc1ccc(C2=Nn3c(nnc3-c3ccccn3)SC2)cc1 | 7.7* | -0.7 | 18.9 | -1.6 | -0.9 | -1.0
CCOc1ccc(OCCC(=O)OCC(=O)NC(C)c2ccccc2)cc1 (stereo not drawn) | · | -1.3 | 5.6 | · | · | ·
CC(C)CC(c1nnnn1C1CCCC1)N1CCC(C(N)=O)CC1 (stereo not drawn) | -4.8 | -0.9 | 23.8 | -4.6 | 0.5 | 0.8
CNC(=O)c1cn(-c2ccccc2)c(=O)c2ccccc12 | -1.8 | -1.2 | -5.8 | 6.1* | -0.6 | 1.2
Cc1ccc(C)c(CN2CCSCC2)c1 | -0.8 | 0.4 | -6.0 | 2.1 | · | ·
O=C1Nc2ccccc2C1(O)C/C(=N/O)c1ccccc1 (stereo not drawn) | -4.4 | -0.2 | -12.7 | -2.8 | -2.2 | 0.7
CCCOc1ccc(C(=O)N2CCN(c3ccc(NC(=O)CC)cc3Cl)CC2)cc1 | -2.8 | -2.2 | 61.7* | -1.2 | 0.9 | 0.6
COc1ccc(-c2cnc3n2CCCCC3)cc1 | -2.9 | 0.8 | -4.3 | -2.8 | 2.5 | 1.5
CC1CCCN(C(=O)CN2C(=O)CSc3ccc(S(=O)(=O)N4CCOCC4)cc32)C1 (stereo not drawn) | -7.6 | 0.6 | -15.1 | 0.3 | · | ·
O=C(Nc1ncc2c(n1)-c1ccccc1CC2)c1ccc(Cl)cc1 | -5.6 | 0.0 | -25.6 | 23.6* | -1.6 | 0.0
COC(=O)c1ccc(Nc2cc(C)nc3ccccc23)cc1 | 1.1 | -1.4 | 8.7 | -1.2 | 1.0 | 1.0
COc1ccc(Cl)cc1S(=O)(=O)N1CCC(C(=O)NCc2ccco2)CC1 | -1.9 | -1.2 | -0.8 | -3.2 | · | ·
